Test results taken from ChEMBL document CHEMBL4312029, “Structure-activity relationship studies and in vitro and in vivo anticancer activity of novel 3-aroyl-1,4-diarylpyrroles against solid tumors and hematological malignancies” (Eur J Med Chem, 2020).

Experiments:
[1] = Cytotoxicity against IM resistant human LAMA84-r cells assessed as reduction in cell viability incubated for 48 hrs by MTT assay; type: functional, cell-based
[2] = test system: SW480; experiment: Cytotoxicity against human SW480 cells assessed as reduction in cell viability incubated for 48 hrs by MTT assay; type: functional, cell-based; details: for IC50: SW480, 48 h
[3] = test system: KBM5; experiment: Cytotoxicity against human KBM5 cells expressing IM-resistant Bcr/Abl T315I mutant assessed as reduction in cell viability incubated for 48 hrs by MTT assay; type: functional, cell-based; details: KBM5, 48 h
[4] = test system: MCF7; experiment: Cytotoxicity against human MCF7 cells assessed as reduction in cell growth incubated for 96 hrs by MTT assay; type: functional, cell-based; details: MCF7, 96 h
Outline: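 Growth inhibition of human breast carcinoma cells, reported as IC50; run in duplicate or triplicate.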

[5] = test system: U-87 MG; experiment: Cytotoxicity against human U87MG cells assessed as reduction in cell viability incubated for 48 hrs by MTS assay; type: functional, cell-based, U-87MG ATCC; details: for inhibition: U-87MG ATCC
Outline: (§1)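 Increasing concentrations applied to glioblastoma and neuroblastoma lines to give dose-response viability curves; cytotoxic IC50 from triplicate experiments. Incubation 48 h, except U343MG at 72 h.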

[6] = test system: KU812 cell line; experiment: Cytotoxicity against human KU812 cells expressing IM- sensitive wild type Bcr/Abl assessed as reduction in cell viability incubated for 48 hrs by MTT assay; type: functional, cell-based; details: KU812, 48 h
[7] = test system: PBMC; experiment: Cytotoxicity against human PBMC assessed as cell viability by MTT assay; type: cell-based
[8] = Cytotoxicity against human SK-N-BE cells assessed as reduction in cell viability incubated for 48 hrs by MTT assay; type: functional, cell-based; outline: as §1
[9] = (§2) Cytotoxicity against human U343MG cells assessed as reduction in cell viability incubated for 72 hrs by MTS assay; type: functional, cell-based; details: U-343MG; outline: as §1
[10] = organism: Homo sapiens; experiment: as §2; type: functional, cell-based; outline: as §1
[11] = test system: SW-620; experiment: Cytotoxicity against human SW620 cells assessed as reduction in cell viability incubated for 48 hrs by MTT assay; type: functional, cell-based; details: for IC50: SW-620, 48 h
[12] = test system: HT-29; experiment: Cytotoxicity against human HT-29 cells assessed as reduction in cell viability incubated for 48 hrs by MTT assay; type: functional, cell-based; details: for IC50: HT-29, 48 h
[13] = Cytotoxicity against human SK-N-BE(2)C cells assessed as reduction in cell viability incubated for 48 hrs by MTT assay; type: functional, cell-based; outline: as §1
[14] = target: Tubulin; experiment: Inhibition of tubulin polymerization (unknown origin) incubated for 15 mins followed by GTP addition and measured for 20 mins by spectrophotometry; type: protein-complex assay, Homo sapiens
Outline: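 Tubulin assembly assay with tubulin at 10 µM. IC50 for inhibition of polymerization; run in duplicate or triplicate.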

[15] = test system: T98G; experiment: Cytotoxicity against human T98G cells assessed as reduction in cell viability incubated for 48 hrs by MTS assay; type: functional, cell-based; outline: as §1
[16] = Cytotoxicity against human LAMA84-s cells expressing IM-sensitive wild type Bcr/Abl assessed as reduction in cell viability incubated for 48 hrs by MTT assay; type: functional, cell-based
[17] = test system: T-24; experiment: Cytotoxicity against human T24 cells assessed as reduction in cell viability incubated for 48 hrs by MTT assay; type: functional, cell-based; details: T-24, 48 h
[18] = test system: KBM5; experiment: Cytotoxicity against human KBM5 cells expressing IM- sensitive wild type Bcr/Abl assessed as reduction in cell viability incubated for 48 hrs by MTT assay; type: functional, cell-based; details: KBM5, 48 h
[19] = target: Tubulin (Homo sapiens) (UniProt P68371+Q9H4B7+P0DPH7+P68366+Q13509+Q71U36+P04350+Q3ZCM7+P07437+P68363+Q9BQE3+Q6PEY2+Q13885+Q9BVA1+Q9BUF5); experiment: Inhibition of [3H]colchicine binding to tubulin (unknown origin) at 5 uM incubated for 10 mins by DEAE-cellulose filter method relative to control; type: protein-complex assay
[20] = test system: HCT-116; experiment: Cytotoxicity against human HCT116 cells assessed as reduction in cell viability incubated for 48 hrs by MTT assay; type: functional, cell-based; details: for IC50: HCT-116, 48 h

Row | Structure (SMILES) | IC50 [1] [nM] | inhibition [2] | IC50 [2] [nM] | IC50 [3] [nM] | IC50 [4] [nM] | Emax [5] [%] | IC50 [5] [nM] | inhibition [5] | IC50 [6] [nM] | Activity [7] | IC50 [8] [nM] | Emax [9] [%] | IC50 [9] [nM] | inhibition [10] | inhibition [11] | IC50 [11] [nM] | inhibition [12] | IC50 [12] [nM] | IC50 [13] [nM] | IC50 [14] [nM] | other results
1 | COc1cc(C(=O)c2cn(-c3cccc(N)c3)cc2-c2ccccc2[N+](=O)[O-])cc(OC)c1OC | 20 | Dose-dependent effect | 164 | 21 | 14 | 32.4 | 29.9 to 30 | Dose-dependent effect | 16 | Non-Toxic | 311 | 35.3 | 30 to 30.2 | Dose-dependent effect | Dose-dependent effect | 38 | Dose-dependent effect | 51 | 132 | 710 | Emax [15]: 26.7%; IC50 [15]: 34.6 to 35 nM; inhibition [15]: Dose-dependent effect; IC50 [16]: 18 nM; IC50 [17]: 12 nM; IC50 [18]: 15 nM; inhibition [19]: 82%; inhibition [20]: Dose-dependent effect; IC50 [20]: 44 nM
2 | COc1cc(C(=O)c2cn(-c3ccc(F)cc3)cc2-c2ccc(N)cc2)cc(OC)c1OC | 22 | Dose-dependent effect | 167 | 26 | 12 | 32 | 45.8 to 46 | Dose-dependent effect | 18 | Non-Toxic | 288 | 37.1 | 20 to 20.1 | Dose-dependent effect | Dose-dependent effect | 47 | Dose-dependent effect | 35 | 178 | 500 | Emax [15]: 31%; IC50 [15]: 21.8 to 22 nM; inhibition [15]: Dose-dependent effect; IC50 [16]: 20 nM; IC50 [17]: 48 nM; IC50 [18]: 25 nM; inhibition [19]: 90%; inhibition [20]: Dose-dependent effect; IC50 [20]: 36 nM
